Experimental data taken from article PMC11070865 (Heliyon, 2024).
Converted amounts (≈) assume the structure as drawn. Read-outs that look alike come from different tables or passages of the source.

How the values were obtained:
[1] = test system: KATO-III cell line; test: Cell viability by MTT assay, KATO-III; type: cell-based; conditions: for IC50: Homo sapiens, KATO III, read-out: IC50 on KATO-III
[2] = test system: WI-38 normal lung fibroblast cell line; test: Cell viability by MTT assay, WI-38; type: cell-based; conditions: Homo sapiens, read-out: IC50 on WI-38
[3] = test system: KATO-III cells; test: Programmed cell death, annexin V/PI flow cytometry; type: cell-based; conditions: for Q2 late apoptotic cells (annexin V+ PI+): 72 h
[4] = test system: KATO-III cells; test: Cell cycle arrest analysis, PI flow cytometry; type: cell-based; conditions: MF 7.5, 15 and 30 μg/mL, from 24 h exposure onwards, P < 0.01
In short: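 KATO-III cells at 5 × 10⁵ per well in 6-well plates were exposed to test compound (0, 7.5, 15 and 30 μg/mL final) or 1 % (v/v) DMSO for 24, 48 and 72 h (37 °C, 5 % CO₂). Cells were trypsinized and washed in cold PBS, then fixed in 70 % ethanol on ice for 30 min. They were treated with RNase A (100 μg/mL, 30 min, 37 °C) and stained with PI (50 μg/mL). Flow cytometry recorded 10,000 events per sample, in triplicate.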

[5] = test system: KATO-III cells; test: Cell imaging; type: cell-based
In short: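 KATO-III cells at 5 × 10⁵ per well in 6-well plates were left for 16 h, then given test compound (7.5, 15 or 30 μg/mL), doxorubicin (1.14 μg/mL) or 1 % (v/v) DMSO for 24, 48 and 72 h. Culture was at 37 °C, 5 % CO₂, humidified. Morphology was viewed by light microscopy with camera imaging at 100× and 200×.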

[6] = test system: COX2; test: RT-qPCR transcript expression, COX2; type: cell-based; conditions: KATO-III, MF 30 μg/mL or doxorubicin 1.14 μg/mL
[7] = test system: NFkB; test: RT-qPCR transcript expression, NFkB; type: cell-based; conditions: KATO-III, MF 30 μg/mL or doxorubicin 1.14 μg/mL
[8] = test system: CASP3; test: RT-qPCR transcript expression, CASP3; type: cell-based; conditions: KATO-III, MF 30 μg/mL or doxorubicin 1.14 μg/mL
[9] = test system: CASP7; test: RT-qPCR transcript expression, CASP7; type: cell-based; conditions: KATO-III, MF 30 μg/mL or doxorubicin 1.14 μg/mL
[10] = test system: CTSB; test: RT-qPCR transcript expression, CTSB; type: cell-based; conditions: KATO-III, MF 30 μg/mL
[11] = test system: BCL-2; test: RT-qPCR transcript expression, BCL-2; type: cell-based; conditions: KATO-III, 48 h (doxorubicin: from 48 h onwards); MF 30 μg/mL or doxorubicin 1.14 μg/mL
[12] = test system: LU-1 lung cancer cell line; conditions: MF from Lisotrigona furua propolis; cited from earlier work
[13] = test system: MCF-7 breast cancer cell line; conditions: MF from Lisotrigona furua propolis; cited from earlier work
[14] = test system: Caco-2, KB, SK-MEL-28 and HN30 cancer cells; conditions: SK-MEL-28, HN30; cited from earlier work
[15] = test system: NCI-N87 gastric cancer cells; conditions: at 200 μg/mL; cited from earlier work
[16] = test system: human gastric adenocarcinoma cell line (AGS cells); conditions: read-out: IC50 against AGS cells; cited from earlier work

Structure (SMILES): C/C(=C\CC[C@@H](C)[C@H]1CC[C@@]2(C)[C@@H]3CC[C@H]4C(C)(C)[C@@H](O)CC[C@@]45C[C@@]35CC[C@]12C)C(=O)O [Compound 2, mangiferolic acid]
- IC50 ([1]; 24 h): 16 µg/mL (≈ 35.1 µM)
- IC50 ([1]; 48 h): 12 µg/mL (≈ 26.2 µM)
- IC50 ([1]; 72 h): 4.78 µg/mL (≈ 10.5 µM)
- IC50 ([2]; WI-38, 24 h): 22 µg/mL (≈ 48.3 µM)
- IC50 ([2]; WI-38, 48 h): 13.7 µg/mL (≈ 29.9 µM)
- IC50 ([2]; WI-38, 72 h): 11.6 µg/mL (≈ 25.4 µM)
- Q2 late apoptotic cells (annexin V+ PI+) ([3]; MF 15 μg/mL, listed as MF): slightly increased level of apoptotic cells
- cell cycle arrest [4]: induced detectable levels of cell cycle arrest at the sub-G1 phase and S phase population
- morphology of KATO-III cells ([5]; 15 μg/mL, 24 and 48 h): No significant change in the morphology
- morphology of KATO-III cells ([5]; 30 μg/mL, 48 h, 100× magnification): lower density of cells
- COX2 transcript expression level vs control ([6]; 24 h): upregulated
- COX2 transcript expression level vs control ([6]; 48 h): significant upregulation
- COX2 transcript expression level vs control ([6]; 72 h): increased in gene expression compared to control cells
- NFkB transcript expression level vs control ([7]; 24 h): upregulated with significant increased
- NFkB transcript expression level vs control ([7]; 48 h): significant upregulation
- NFkB transcript expression level vs control ([7]; 72 h): increased in gene expression compared to control cells
- CASP3 transcript expression level vs control ([8]; 48 h): significant upregulation
- CASP3 transcript expression level vs control ([8]; 72 h): increased in gene expression compared to control cells
- CASP7 transcript expression level vs control ([9]; 48 h): significant upregulation
- CASP7 transcript expression level vs control ([9]; 72 h): increased in gene expression compared to control cells
- CTSB transcript expression level vs control ([10]; 48 h): significant upregulation
- CTSB transcript expression level vs control ([10]; 72 h): only a slight increase compared to control cells
- BCL-2 transcript expression level vs control [11]: remained the same as in control cells
- IC50 against LU-1 [12]: 13.33 µg/mL (≈ 29.2 µM)
- IC50 against MCF-7 [13]: 62.85 µg/mL (≈ 138 µM)

Structure (SMILES): COc1cccc2c1C(=O)c1c(O)c3c(c(O)c1C2=O)C[C@@](O)(C(=O)CO)C[C@@H]3O[C@H]1C[C@H](N)[C@H](O)[C@H](C)O1 [Doxorubicin, doxorubicin, reference compound]
- IC50 ([1]; 24 h): 1.55 µg/mL (≈ 2.85 µM)
- IC50 ([1]; 48 h): 1.43 µg/mL (≈ 2.63 µM)
- IC50 ([1]; 72 h): 0.56 µg/mL (≈ 1.03 µM)
- fold higher cytotoxicity than compounds 1 and 2 ([1]; both cancer and normal cell lines): > 5 fold
- IC50 ([2]; WI-38, 24 h): 0.78 µg/mL (≈ 1.44 µM)
- IC50 ([2]; WI-38, 48 h): 0.09 µg/mL (≈ 0.166 µM)
- IC50 ([2]; WI-38, 72 h): 0.02 µg/mL (≈ 0.0368 µM)
- Q1 early apoptotic cells (annexin V+ PI−) ([3]; doxorubicin 1.14 μg/mL, 48 h): significantly enhanced level of early apoptosis
- Q2 late apoptotic cells (annexin V+ PI+) ([3]; doxorubicin 1.14 μg/mL): significantly higher compared to the control (P < 0.01)
- morphology of KATO-III cells ([5]; 1.14 μg/mL, 72 h): clear loss of cell density
- morphology of KATO-III cells ([5]; 1.14 μg/mL, after 48 h): cell shrinkage and blebbing
- COX2 transcript expression level vs control ([6]; 24 h): no significant difference
- NFkB transcript expression level vs control ([7]; 24 h): no significant difference
- CASP3 transcript expression level vs control ([8]; 48 h): significantly up-regulated
- CASP3 transcript expression level vs control ([8]; 72 h): significantly up-regulated
- CASP7 transcript expression level vs control ([9]; 24 h): slightly increase
- CASP7 transcript expression level vs control ([9]; 48 h): significantly up-regulated
- CASP7 transcript expression level vs control ([9]; 72 h): significantly up-regulated
- BCL-2 transcript expression level vs control [11]: slightly decreased (but not significant)

Structure (SMILES): COc1c(O)cc2oc3cc(O)c(CC=C(C)C)c(O)c3c(=O)c2c1CC=C(C)C [alpha-mangostin]
- migration of cancer cells [14]: inhibited the migration

Structure (SMILES): CC(C)=CCc1c(O)cc2oc3cc(O)c(O)c(CC=C(C)C)c3c(=O)c2c1O [gamma-mangostin]
- migration of cancer cells [14]: inhibited the migration

Structure (SMILES): O=C1C[C@@H](c2ccccc2)Oc2cc(O)cc(O)c21 [pinocembrin]
- cytotoxic activity [15]: 72.5%

Structure (SMILES): O=c1c(O)c(-c2ccc(O)c(O)c2)oc2cc(O)cc(O)c12 [quercetin]
- IC50 [16]: 160 µM
